ChEMBL document CHEMBL3580613, “First enantiospecific syntheses of marine merosesquiterpenes neopetrosiquinones a and B: evaluation of biological activity” (J Nat Prod, 2015)
Activity calls are given as the source filed them. The rule behind the calls is not given here.

Legend:
A549 [1] = test: Antiproliferative activity against human A549 cells incubated for 3 days by sulforhodamine B assay; format: functional, cell-based; settings: A549, 72 h
Procedure, shortened: (§1)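 Cells in DMEM with 10% heat-inactivated FBS, penicillin–streptomycin and 2 mM L-glutamine at 37 °C, 5% CO2. Seeded at 5 × 10^3 cells/cm2 in quadruplicate. After 24 h, exposed to increasing compound concentrations for 3 days. Fixed with cold 10% TCA, stained with 0.4% sulforhodamine in 1% acetic acid, dye solubilized in 10 mM Tris-base pH 10.5, OD read at 492 nm. IC50 by linear interpolation on semilog dose–response curve. Mean ± SEM of four independent determinations.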

MCF7 [2] = test: Antiproliferative activity against human MCF7 cells incubated for 3 days by sulforhodamine B assay; format: functional, cell-based; settings: MCF7, 72 h; procedure, shortened: as §1
T84 [3] = test: Antiproliferative activity against human T84 cells incubated for 3 days by sulforhodamine B assay; format: functional, cell-based; settings: T84, 72 h; procedure, shortened: as §1
MCF7 [4] = test: Induction of apoptosis in human MCF7 cells at antiproliferative IC50 incubated for 6 hrs by fluorescence microscopy based TUNEL DNA fragmentation assay; format: functional, cell-based
A549 [5] = test: Induction of apoptosis in 24 hrs serum-starved human A549 cells assessed as accumulation at subG1 phase at antiproliferative IC50 incubated for 24 hrs by propidium iodide staining based flow cytometry (reference value: 3.5 +/- 1.1%); format: functional
A549 [6] = test: Induction of apoptosis in 24 hrs serum-starved human A549 cells assessed as accumulation at subG1 phase at 2 times antiproliferative IC50 incubated for 24 hrs by propidium iodide staining based flow cytometry (reference value: 3.5 +/- 1.1%); format: functional
A549 [7] = test: Induction of cell cycle arrest in 24 hrs serum-starved human A549 cells assessed as accumulation at G0-G1 phase at antiproliferative IC50 incubated for 24 hrs by propidium iodide staining based flow cytometry (reference value: 62 +/- 1%); format: functional
A549 [8] = test: Induction of cell cycle arrest in 24 hrs serum-starved human A549 cells assessed as accumulation at G0-G1 phase at 2 times antiproliferative IC50 incubated for 24 hrs by propidium iodide staining based flow cytometry (reference value: 62 +/- 1%); format: functional
A549 [9] = test: Induction of cell cycle arrest in 24 hrs serum-starved human A549 cells assessed as accumulation at S phase at antiproliferative IC50 incubated for 24 hrs by propidium iodide staining based flow cytometry (reference value: 12 +/- 0.9%); format: functional
A549 [10] = test: Induction of cell cycle arrest in 24 hrs serum-starved human A549 cells assessed as accumulation at S phase at 2 times antiproliferative IC50 incubated for 24 hrs by propidium iodide staining based flow cytometry (reference value: 12 +/- 0.9%); format: functional
A549 [11] = test: Induction of cell cycle arrest in 24 hrs serum-starved human A549 cells assessed as accumulation at G2-M phase at antiproliferative IC50 incubated for 24 hrs by propidium iodide staining based flow cytometry (reference value: 22 +/- 1.8%); format: functional
A549 [12] = test: Induction of cell cycle arrest in 24 hrs serum-starved human A549 cells assessed as accumulation at G2-M phase at 2 times antiproliferative IC50 incubated for 24 hrs by propidium iodide staining based flow cytometry (reference value: 22 +/- 1.8%); format: functional
MCF7 [13] = test: Induction of apoptosis in 24 hrs serum-starved human MCF7 cells assessed as accumulation at subG1 phase at antiproliferative IC50 incubated for 24 hrs by propidium iodide staining based flow cytometry (reference value: 4 +/- 1.1%); format: functional
MCF7 [14] = test: Induction of apoptosis in 24 hrs serum-starved human MCF7 cells assessed as accumulation at subG1 phase at 2 times antiproliferative IC50 incubated for 24 hrs by propidium iodide staining based flow cytometry (reference value: 4 +/- 1.1%); format: functional
MCF7 [15] = test: Induction of cell cycle arrest in 24 hrs serum-starved human MCF7 cells assessed as accumulation at G0-G1 phase at antiproliferative IC50 incubated for 24 hrs by propidium iodide staining based flow cytometry (reference value: 51 +/- 0.9%); format: functional
MCF7 [16] = test: Induction of cell cycle arrest in 24 hrs serum-starved human MCF7 cells assessed as accumulation at G0-G1 phase at 2 times antiproliferative IC50 incubated for 24 hrs by propidium iodide staining based flow cytometry (reference value: 51 +/- 0.9%); format: functional
MCF7 [17] = test: Induction of cell cycle arrest in 24 hrs serum-starved human MCF7 cells assessed as accumulation at S phase at antiproliferative IC50 incubated for 24 hrs by propidium iodide staining based flow cytometry (reference value: 17 +/- 0.8%); format: functional
MCF7 [18] = test: Induction of cell cycle arrest in 24 hrs serum-starved human MCF7 cells assessed as accumulation at S phase at 2 times antiproliferative IC50 incubated for 24 hrs by propidium iodide staining based flow cytometry (reference value: 17 +/- 0.8%); format: functional
MCF7 [19] = test: Induction of cell cycle arrest in 24 hrs serum-starved human MCF7 cells assessed as accumulation at G2-M phase at antiproliferative IC50 incubated for 24 hrs by propidium iodide staining based flow cytometry (reference value: 28 +/- 0.3%); format: functional
MCF7 [20] = test: Induction of cell cycle arrest in 24 hrs serum-starved human MCF7 cells assessed as accumulation at G2-M phase at 2 times antiproliferative IC50 incubated for 24 hrs by propidium iodide staining based flow cytometry (reference value: 28 +/- 0.3%); format: functional
T84 [21] = test: Induction of apoptosis in 24 hrs serum-starved human T84 cells assessed as accumulation at subG1 phase at antiproliferative IC50 incubated for 24 hrs by propidium iodide staining based flow cytometry (reference value: 4 +/- 0.3%); format: functional
T84 [22] = test: Induction of apoptosis in 24 hrs serum-starved human T84 cells assessed as accumulation at subG1 phase at 2 times antiproliferative IC50 incubated for 24 hrs by propidium iodide staining based flow cytometry (reference value: 4 +/- 0.3%); format: functional
T84 [23] = test: Induction of cell cycle arrest in 24 hrs serum-starved human T84 cells assessed as accumulation at G0-G1 phase at antiproliferative IC50 incubated for 24 hrs by propidium iodide staining based flow cytometry (reference value: 65 +/- 1.1%); format: functional
T84 [24] = test: Induction of cell cycle arrest in 24 hrs serum-starved human T84 cells assessed as accumulation at G0-G1 phase at 2 times antiproliferative IC50 incubated for 24 hrs by propidium iodide staining based flow cytometry (reference value: 65 +/- 1.1%); format: functional
T84 [25] = test: Induction of cell cycle arrest in 24 hrs serum-starved human T84 cells assessed as accumulation at S phase at antiproliferative IC50 incubated for 24 hrs by propidium iodide staining based flow cytometry (reference value: 13 +/- 0.6%); format: functional
T84 [26] = test: Induction of cell cycle arrest in 24 hrs serum-starved human T84 cells assessed as accumulation at S phase at 2 times antiproliferative IC50 incubated for 24 hrs by propidium iodide staining based flow cytometry (reference value: 13 +/- 0.6%); format: functional
T84 [27] = test: Induction of cell cycle arrest in 24 hrs serum-starved human T84 cells assessed as accumulation at G2-M phase at antiproliferative IC50 incubated for 24 hrs by propidium iodide staining based flow cytometry (reference value: 18 +/- 1%); format: functional
T84 [28] = test: Induction of cell cycle arrest in 24 hrs serum-starved human T84 cells assessed as accumulation at G2-M phase at 2 times antiproliferative IC50 incubated for 24 hrs by propidium iodide staining based flow cytometry (reference value: 18 +/- 1%); format: functional
Trypanosoma cruzi = test: Antiparasitic activity against Trypanosoma cruzi; format: functional, organism-based
MCF7 [29] = test: Induction of apoptosis in human MCF7 cells at 2 times antiproliferative IC50 incubated for 6 hrs by fluorescence microscopy based TUNEL DNA fragmentation assay; format: functional, cell-based

IC50 (A549 [1]) [µM] | IC50 (MCF7 [2]) [µM] | SMILES | IC50 (T84 [3]) [µM] | Activity (A549 [5]) [%] | Activity (A549 [6]) [%] | Activity (A549 [7]) [%] | Activity (A549 [8]) [%] | Activity (A549 [9]) [%] | Activity (A549 [10]) [%] | Activity (A549 [11]) [%] | Activity (A549 [12]) [%] | Activity (MCF7 [13]) [%] | Activity (MCF7 [14]) [%] | Activity (MCF7 [15]) [%] | Activity (MCF7 [16]) [%] | Activity (MCF7 [17]) [%] | Activity (MCF7 [18]) [%] | Activity (MCF7 [19]) [%] | Activity (MCF7 [20]) [%] | Activity (T84 [21]) [%] | other results
8.3 | 7.7 | C[C@]1(CO)CCC[C@]2(C)c3cc4c(cc3C=C[C@@H]12)C(=O)C=CC4=O | 11.5 | 4 | 6.1 | 62 | 67 | 16 | 12 | 17 | 15 | 32 | 93 | 39 | 5 | 12 | 0.7 | 17 | 1.7 | 6.2 | Activity (MCF7 [4]): Active; Activity (T84 [22]): 14%; Activity (T84 [23]): 59%; Activity (T84 [24]): 71%; Activity (T84 [25]): 17%; Activity (T84 [26]): 9%; Activity (T84 [27]): 18%; Activity (T84 [28]): 7.1%
 |  | CC1(C)CCC[C@@]2(C)c3cc4c(cc3CC[C@H]12)C(=O)C=CC4=O [CYCLOZONARONE] |  |  |  |  |  |  |  |  |  |  |  |  |  |  |  |  |  |  | IC50 (Trypanosoma cruzi): 0.7 µM
4.1 | 6.6 | C[C@]1(CO)CCC[C@]2(C)c3cc4c(cc3C(=O)C[C@@H]12)C(=O)C=CC4=O | 8 | 3.9 | 8.1 | 63 | 59 | 14 | 16 | 20 | 17 | 34 | 60 | 37 | 24 | 9.4 | 6.4 | 19 | 9.7 | 5.6 | Activity (MCF7 [4]): Active; Activity (T84 [22]): 6.3%; Activity (T84 [23]): 63%; Activity (T84 [24]): 62%; Activity (T84 [25]): 15%; Activity (T84 [26]): 17%; Activity (T84 [27]): 17%; Activity (T84 [28]): 15%
21 | 33 | COc1ccc(OC)c2cc3c(cc12)C(=O)C[C@H]1[C@@](C)(CO)CCC[C@]31C | 42 | 5.7 | 18 | 68 | 67 | 12 | 7.5 | 14 | 8 | 6.6 | 91 | 66 | 6.9 | 11 | 0.7 | 17 | 1 | 5.7 | Activity (MCF7 [29]): Active; Activity (T84 [22]): 8.2%; Activity (T84 [23]): 68%; Activity (T84 [24]): 76%; Activity (T84 [25]): 15%; Activity (T84 [26]): 9.4%; Activity (T84 [27]): 12%; Activity (T84 [28]): 6.1%
